Assays:
KB [1] = test: Growth inhibitory activity (antiproliferative) against KB cell lines; format: functional, cell-based; details: Homo sapiens
Outline: (§1)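 Cells (50 000 or 5000 per well) were seeded and left overnight. Compound was diluted from DMSO stocks into medium at 2× final and added in duplicate. After 2 days the cells were trypsinized and suspended in PBS with 0.5% trypan blue. Viable cells, those not staining blue, were counted by hemacytometer. IC50 was read graphically. KB/7d is an etoposide-selected multidrug-resistant subclone with reduced topoisomerase II.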

KB [2] = test: Growth inhibitory activity (antiproliferative) against KB/7d cell lines; format: functional, cell-based; details: Homo sapiens; outline: as §1
Nucleic Acid [3] = test: Stimulation of in vitro Topoisomerase II-Linked DNA Complex Formation and Interference with Etoposide-Induced Cleavage at concentration 1 uM; format: functional
Outline: (§2)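 Buffer: 30 mM Tris-HCl pH 7.6, 60 mM KCl, 8 mM MgCl2, 3 mM ATP, 15 mM β-mercaptoethanol and 30 μg/mL BSA, with 4 U topoisomerase II. Reactions ran 30 min at 37 °C. Protein-linked DNA was K+/SDS-precipitated and counted (cpm), mean ± SD of 2–4 determinations.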

Nucleic Acid [4] = test: Stimulation of in vitro Topoisomerase II-Linked DNA Complex Formation and Interference with Etoposide-Induced Cleavage at concentration 50 uM; format: functional; outline: as §2
Nucleic Acid [5] = test: Stimulation of in vitro Topoisomerase II-Linked DNA Complex Formation and Interference with Etoposide-Induced Cleavage at concentration 100 uM; format: functional; outline: as §2
[6] = The differential toxicity ratio was defined as IC50(KB/7d)/IC50(KB); format: functional
Outline: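 The ratio IC50(KB/7d)/IC50(KB) uses IC50s from 2-day treatments scored by trypan-blue-excluding hemacytometer counts. KB/7d is an etoposide-selected subclone with reduced topoisomerase II.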

| IC50 (KB [1]) | IC50 (KB [2]) | cpm (Nucleic Acid [3]) | cpm (Nucleic Acid [4]) | cpm (Nucleic Acid [5]) | Structure (SMILES) | Ratio [6] |
| --- | --- | --- | --- | --- | --- | --- |
| 13.3 µM | 9.2 µM | – | – | – | COc1cc([C@@H]2c3cc4nc5cc(Cl)c(Cl)cc5nc4cc3[C@H](O)[C@H]3COC(=O)[C@H]23)cc(OC)c1OC | – |
| 0.48 µM | 10.6 µM | 105 | 103 | 101 | COc1cc([C@@H]2c3cc4nc5cc(Cl)c(Cl)cc5nc4cc3[C@@H](Nc3ccc([N+](=O)[O-])cc3)[C@H]3COC(=O)[C@H]23)cc(OC)c1O | 22 |
| 6.63 µM | – | – | – | – | COc1cc([C@@H]2c3cc4nc5cc6ccccc6cc5nc4cc3[C@@H](Nc3ccc([N+](=O)[O-])cc3)[C@H]3COC(=O)[C@H]23)cc(OC)c1O | – |
| 0.11 µM | 0.56 µM | 320 | 309 | 446 | COc1cc([C@@H]2c3cc4nc5ccccc5nc4cc3[C@@H](Nc3ccc([N+](=O)[O-])cc3)[C@H]3COC(=O)[C@H]23)cc(OC)c1O | 5 |
| 23.4 µM | 6.21 µM | – | – | – | COc1cc([C@@H]2c3cc4nc5ccccc5nc4cc3[C@H](O)[C@H]3COC(=O)[C@H]23)cc(OC)c1OC | – |
| 0.164 µM | 23.8 µM | 216 | 2460 | 1840 | COc1cc([C@@H]2c3cc4c(cc3[C@@H](O[C@@H]3O[C@@H]5CO[C@@H](C)O[C@H]5[C@H](O)[C@H]3O)[C@H]3COC(=O)[C@H]23)OCO4)cc(OC)c1O [ETOPOSIDE] | 145 |

| Structure (SMILES) | IC50 (KB [1]) | IC50 (KB [2]) | cpm (Nucleic Acid [3]) | cpm (Nucleic Acid [4]) | cpm (Nucleic Acid [5]) | Ratio [6] |
| --- | --- | --- | --- | --- | --- | --- |
| COc1cc([C@@H]2c3cc4c(cc3[C@@H](Nc3ccc([N+](=O)[O-])cc3)[C@H]3COC(=O)[C@H]23)OCO4)cc(OC)c1O | 0.032 µM | 0.55 µM | – | 2930 | – | 17 KB 7d-1 |
| COc1cc([C@@H]2c3cc(O)c(O)cc3[C@@H](Nc3ccc([N+](=O)[O-])cc3)[C@H]3COC(=O)[C@H]23)cc(OC)c1O | 0.42 µM | 16.6 µM | – | 661 | – | 39 |
